Assay outcomes: PubChem, The Scripps Research Institute Molecular Screening Center
This excerpt belongs to a sample that is enriched for hits.
RORa inhibitor: RORA (human) inhibition; CHO-K1 Gal4-RORA LBD luciferase reporter, luminescence; AID 561; P35398; 65,000 tested, 0.43% active; inhibition, % at 10 µM;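 active = inhibition above the mean of all tested compounds plus 3 SD, cut at about 52% in these data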
Target sequence (P35398 whole entry, looked up, the tested form may be a part): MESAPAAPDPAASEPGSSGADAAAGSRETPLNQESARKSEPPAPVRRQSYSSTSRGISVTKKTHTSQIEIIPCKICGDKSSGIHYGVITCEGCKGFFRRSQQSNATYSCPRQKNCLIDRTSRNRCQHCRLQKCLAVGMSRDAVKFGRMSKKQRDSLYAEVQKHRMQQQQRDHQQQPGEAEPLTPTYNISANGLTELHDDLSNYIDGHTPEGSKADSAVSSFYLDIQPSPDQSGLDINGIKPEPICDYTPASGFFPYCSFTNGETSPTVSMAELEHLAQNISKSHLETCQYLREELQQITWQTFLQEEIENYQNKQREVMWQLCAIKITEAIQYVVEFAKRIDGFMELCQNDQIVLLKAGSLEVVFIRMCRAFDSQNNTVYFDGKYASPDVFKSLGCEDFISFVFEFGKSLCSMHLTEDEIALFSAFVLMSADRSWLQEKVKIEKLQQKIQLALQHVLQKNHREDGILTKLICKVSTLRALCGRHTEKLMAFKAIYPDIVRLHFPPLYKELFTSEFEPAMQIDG
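Material: transiently transfected CHO-K1 cells, Gal4-DBD/human RORA-LBD fusion plus 5xGal4-luciferase reporter; doses: single concentration per compound, 10 µM final; incubation: 20 h at 37 °C; detection: luminescence from basal luciferase reporter expression; read-out: % inhibition of basal luciferase versus +RORA/-RORA DMSO controls; replication: tested once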
Hits are given with their value; n = inactive.

SMILES | RORa inhibitor
O=C(C1CC(c2ccc(Cl)c(Cl)c2)=NO1)N1CCC2(CC1)OCCO2 (centres undefined) | n
CN1CCN(CCC(C#N)(c2ccccc2)c2ccccc2)CC1 | n
CCn1nc(-c2ccccc2)nc2c(=O)n(C)c(=O)nc1-2 | 93
C[C@H]1CCC/C=C/C2C[C@H](O)CC2[C@H](O)/C=C/C(=O)O1 (some centres undefined) | 84
COCCOC(=O)C1=C(N)Oc2c(c(=O)oc3ccccc23)C1c1ccncc1 (centres undefined) | n
COc1ccc(C2NCc3ccc4c(c3-n3cccc32)OCO4)cc1O (centres undefined) | n
CCOC(=O)N(CC)c1ccc(C(O)(C(=O)OC)C(F)(F)F)cc1 (centres undefined) | n
CC1=NOC2(C)Nc3ncnn3C(c3ccccc3)C12 (centres undefined) | n
Cc1ccc(S(=O)(=O)N(C)CCCC(=O)N2CCN(c3ccccn3)CC2)cc1 | n
CC(C(=O)N1CCC2(CC1)OCCO2)C1Sc2ccccc2NC1=O (centres undefined) | n
